From ChEMBL document CHEMBL3091291, “Synthesis and pharmacological characterization of benzenesulfonamides as dual species inhibitors of human and murine mPGES-1” (Bioorg Med Chem, 2013)
pIC50: −log10 of the molar value. The source made the active and inactive calls. The rule behind the calls is not given here.

Experiments:
[1] = target: T1, Prostaglandin E synthase (Homo sapiens) (UniProt O14684); assay: Inhibition of mPGES-1 in human HeLa cells using PGH2 as substrate assessed as inhibition of IL-1beta/TNFalpha-stimulated PGE2 production at 5 uM preincubated for 30 mins followed by substrate addition measured after 1 min by LC-MS/MS analysis; type: cell-based
T1 sequence (whole entry): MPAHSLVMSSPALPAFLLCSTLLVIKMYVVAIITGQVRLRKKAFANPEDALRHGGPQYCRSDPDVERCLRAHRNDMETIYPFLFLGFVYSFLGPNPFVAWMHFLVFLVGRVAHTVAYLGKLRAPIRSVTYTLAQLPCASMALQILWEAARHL
Summary of the method: (§1)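 Microsomal fraction from HeLa, NIH-3T3 or RAW 264.7 cells, obtained by sonication and ultracentrifugation, resuspended in 0.1 M KPi pH 7.4 with 2.5 mM reduced GSH. Protein at 0.15 mg/mL (HeLa, NIH) or 0.3 mg/mL (RAW) incubated with compound 30 min on ice. Reaction started with 20 µM PGH₂, stopped after 1 min with FeCl₂/citric acid. PGE₂ quantified by SPE and LC–MS/MS. IC50 from four-parameter logistic fit of increasing concentrations.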

[2] = target: T2, Prostaglandin G/H synthase 2 (Homo sapiens) (UniProt P35354); assay: Inhibition of LPS-stimulated COX2 in human whole blood assessed as reduction in PGF2alpha production by measuring remaining activity at 100 uM preincubated for 15 mins followed by LPS addition measured after 24 hrs by LC-MS/MS analysis
T2 sequence (whole entry): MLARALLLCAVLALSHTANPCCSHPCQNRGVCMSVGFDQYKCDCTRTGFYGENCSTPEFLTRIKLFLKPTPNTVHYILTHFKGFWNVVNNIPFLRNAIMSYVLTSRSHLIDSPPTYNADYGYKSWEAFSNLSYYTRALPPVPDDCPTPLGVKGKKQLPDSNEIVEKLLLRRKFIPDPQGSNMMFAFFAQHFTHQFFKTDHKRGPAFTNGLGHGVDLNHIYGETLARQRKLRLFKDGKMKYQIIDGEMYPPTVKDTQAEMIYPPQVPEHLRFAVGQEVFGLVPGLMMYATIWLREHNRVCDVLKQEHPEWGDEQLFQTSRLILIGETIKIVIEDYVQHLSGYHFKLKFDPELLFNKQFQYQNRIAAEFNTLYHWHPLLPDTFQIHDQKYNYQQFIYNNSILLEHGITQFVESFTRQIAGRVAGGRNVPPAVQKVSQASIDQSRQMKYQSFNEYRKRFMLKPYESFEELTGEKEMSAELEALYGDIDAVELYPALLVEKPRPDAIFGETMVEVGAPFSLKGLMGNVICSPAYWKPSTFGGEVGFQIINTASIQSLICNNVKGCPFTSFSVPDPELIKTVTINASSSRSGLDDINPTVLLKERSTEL
Summary of the method: (§2)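 Heparinized human whole blood (500 µL) mixed with compound in DMSO, with acetylsalicylic acid added to block COX-1, held 15 min at 37 °C, then stimulated with LPS in autologous plasma to induce COX-2/mPGES-1. After 24 h at 37 °C, samples chilled 5 min on ice; plasma collected, prostaglandins extracted and measured by LC–MS/MS. Remaining activity given relative to vehicle control.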

[3] = target: T2, Prostaglandin G/H synthase 2 (Homo sapiens); assay: Inhibition of LPS-stimulated COX2 in human whole blood assessed as reduction in PGE2 production by measuring remaining activity at 100 uM preincubated for 15 mins followed by LPS addition measured after 24 hrs by LC-MS/MS analysis; summary of the method: as §2
[4] = target: Prostaglandin G/H synthase 1 (Homo sapiens) (UniProt P23219); assay: Inhibition of COX1 in human whole blood assessed as reduction in TXB2 production by measuring remaining activity at 100 uM after 1 hr by LC-MS/MS analysis
[5] = target: Prostaglandin G/H synthase 1 (Homo sapiens) (UniProt P23219); assay: Inhibition of COX1 in human whole blood assessed as reduction in PGD2 production by measuring remaining activity at 100 uM after 1 hr by LC-MS/MS analysis
[6] = target: T1, Prostaglandin E synthase (Homo sapiens); assay: Inhibition of mPGES-1 in human HeLa cells using PGH2 as substrate assessed as inhibition of IL-1beta/TNFalpha-stimulated PGE2 production at 100 uM after 24 hrs by LC-MS/MS analysis; type: cell-based
Summary of the method: (§3)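 HeLa cells (2 × 10⁴ per well) grown 24 h at 37 °C, then given fresh medium with 1 ng/mL IL-1b + 5 ng/mL TNFa (or PBS for unstimulated control) plus compound (1, 10 or 100 µM) or DMSO for 24 h at 37 °C. Supernatant mixed with H₃PO₄, EDTA and deuterated internal standards; PGE₂ measured by SPE and LC–MS/MS.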

[7] = target: T3, Polyunsaturated fatty acid 5-lipoxygenase (Homo sapiens) (UniProt P09917); assay: Inhibition of calcium ionophore (A23187)-stimulated human 5-LO assessed as reduction of LTB4 production by measuring remaining activity at 100 uM preincubated for 15 mins followed by calcium ionophore (A23187) addition measured after 15 mins by LC-MS/MS analysis
T3 sequence (whole entry): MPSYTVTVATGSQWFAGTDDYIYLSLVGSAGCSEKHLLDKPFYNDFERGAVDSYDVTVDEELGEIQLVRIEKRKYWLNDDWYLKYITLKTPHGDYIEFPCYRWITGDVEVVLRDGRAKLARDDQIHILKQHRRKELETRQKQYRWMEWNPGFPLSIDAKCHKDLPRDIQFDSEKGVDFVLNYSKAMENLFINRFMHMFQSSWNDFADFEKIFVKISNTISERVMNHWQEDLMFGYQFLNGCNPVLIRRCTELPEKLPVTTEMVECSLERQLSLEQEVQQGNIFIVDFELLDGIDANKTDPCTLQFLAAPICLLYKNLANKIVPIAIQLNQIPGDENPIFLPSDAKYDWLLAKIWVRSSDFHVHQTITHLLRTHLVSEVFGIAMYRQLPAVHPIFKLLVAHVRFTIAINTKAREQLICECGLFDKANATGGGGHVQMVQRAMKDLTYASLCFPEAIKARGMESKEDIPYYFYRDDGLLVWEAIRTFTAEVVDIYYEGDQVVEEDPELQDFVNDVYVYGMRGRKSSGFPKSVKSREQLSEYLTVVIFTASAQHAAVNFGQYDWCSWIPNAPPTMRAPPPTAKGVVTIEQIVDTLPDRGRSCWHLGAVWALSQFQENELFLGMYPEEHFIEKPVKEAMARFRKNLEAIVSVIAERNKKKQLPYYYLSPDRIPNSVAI
Summary of the method: (§4)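 Heparinized human whole blood (500 µL) preincubated with compound 15 min at 37 °C, then stimulated with 20 µM calcium ionophore A23187 in autologous plasma for 15 min at 37 °C. Plasma spiked with deuterated LTB₄ and HETE internal standards, extracted into ethyl acetate, analysed by LC–MS/MS. Inhibition scored when a level fell by 33% or more versus control.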

[8] = target: T3, Polyunsaturated fatty acid 5-lipoxygenase (Homo sapiens); assay: Inhibition of calcium ionophore (A23187)-stimulated human 5-LO assessed as reduction of 5(S)-HETE production by measuring remaining activity at 100 uM preincubated for 15 mins followed by calcium ionophore (A23187) addition measured after 15 mins by LC-MS/MS analysis; summary of the method: as §4
[9] = Cytotoxicity against IL-1beta/TNFalpha-stimulated human HeLa cells assessed as cell viability at 100 uM after 24 hrs by WST-1 assay; type: cell-based; details: IL-1beta/TNFalpha-stimulated HeLa cells, read-out: Activity
Summary of the method: (§5)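 HeLa cells seeded at 3 × 10³ per well in medium with 10% FCS, grown 24 h at 37 °C, then stimulated with IL-1b (1 ng/mL) + TNFa (5 ng/mL) and treated at the same time with compound (1, 10, 100 µM) or DMSO for 24 h. WST-1 reagent then added for 90–150 min; absorbance read at 450 nm against 620 nm reference.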

[10] = target: T1, Prostaglandin E synthase (Homo sapiens); assay: Inhibition of mPGES-1 in human HeLa cells using PGH2 as substrate assessed as inhibition of IL-1beta/TNFalpha-stimulated PGE2 production at 1 to 10 uM after 24 hrs by LC-MS/MS analysis; type: cell-based; summary of the method: as §3
HeLa = assay: Cytotoxicity against IL-1beta/TNFalpha-stimulated human HeLa cells assessed as cell viability up to 10 uM after 24 hrs by WST-1 assay; type: cell-based; summary of the method: as §5
[11] = target: T4, Prostaglandin E synthase (Mus musculus) (UniProt Q9JM51); assay: Inhibition of mPGES-1 in mouse RAW264.7 cells using PGH2 as substrate assessed as inhibition of LPS-stimulated PGE2 production at 5 uM preincubated for 30 mins followed by substrate addition measured after 1 min by LC-MS/MS analysis; type: cell-based; summary of the method: as §1
T4 sequence (whole entry): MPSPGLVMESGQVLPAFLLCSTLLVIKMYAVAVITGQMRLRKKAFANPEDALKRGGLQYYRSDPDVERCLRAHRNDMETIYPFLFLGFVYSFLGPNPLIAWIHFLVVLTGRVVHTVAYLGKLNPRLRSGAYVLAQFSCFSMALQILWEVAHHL

Prostaglandin E synthase = target: T5, Prostaglandin E synthase (Homo sapiens, UniProt O14684); assay: Inhibition of mPGES-1 in human HeLa cells using PGH2 as substrate assessed as inhibition of IL-1beta/TNFalpha-stimulated PGE2 production preincubated for 30 mins followed by substrate addition measured after 1 min by LC-MS/MS analysis; type: cell-based; summary of the method: as §1
T5 sequence (O14684 whole entry): T1 sequence (whole entry)

[12] = target: T4, Prostaglandin E synthase (Mus musculus); assay: Inhibition of mPGES-1 in Swiss mouse NIH/3T3 cells using PGH2 as substrate assessed as inhibition of IL-1beta/TNFalpha-stimulated PGE2 production at 5 uM preincubated for 30 mins followed by substrate addition measured after 1 min by LC-MS/MS analysis; type: cell-based; summary of the method: as §1

Prostaglandin G/H synthase 1 (Homo sapiens), sequence (P23219 whole entry): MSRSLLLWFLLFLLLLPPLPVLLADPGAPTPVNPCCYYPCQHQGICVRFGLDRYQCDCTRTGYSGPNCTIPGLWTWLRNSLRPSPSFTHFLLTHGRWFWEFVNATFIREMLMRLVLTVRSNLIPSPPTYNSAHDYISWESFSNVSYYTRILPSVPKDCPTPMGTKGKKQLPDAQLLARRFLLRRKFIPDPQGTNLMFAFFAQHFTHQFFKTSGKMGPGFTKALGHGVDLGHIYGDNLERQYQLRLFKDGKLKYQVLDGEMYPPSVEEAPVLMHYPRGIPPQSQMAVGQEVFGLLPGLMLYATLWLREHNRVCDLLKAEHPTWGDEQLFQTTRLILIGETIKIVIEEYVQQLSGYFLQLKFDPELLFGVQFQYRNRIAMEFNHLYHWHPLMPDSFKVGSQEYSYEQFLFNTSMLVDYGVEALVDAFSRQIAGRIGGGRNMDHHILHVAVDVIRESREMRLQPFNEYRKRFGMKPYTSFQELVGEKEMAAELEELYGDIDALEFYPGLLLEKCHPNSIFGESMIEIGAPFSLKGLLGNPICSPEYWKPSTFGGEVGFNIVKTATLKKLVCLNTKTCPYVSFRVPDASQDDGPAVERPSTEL

Compound	inhibition [1] [%]	other results
COc1ccc(CN(Cc2nc(C)cs2)S(=O)(=O)c2ccc(C(=O)O)cc2)cc1	2.9	–
COc1ccc(CN(Cc2ccsc2)S(=O)(=O)c2ccc(C(=O)O)cc2)cc1	11.9	–
CCN(c1ccccc1)S(=O)(=O)c1ccc(C(=O)O)cc1	< 0	–
O=C(O)c1ccc(S(=O)(=O)N(CCc2ccccc2)Cc2ccccc2)cc1	57	Activity [2]: 117%; Activity [3]: 83.3%
O=S(=O)(c1ccc(C(F)(F)F)cc1)N(Cc1ccccc1)Cc1ccccc1	11.9	–
O=S(=O)(c1ccccc1Cl)N(Cc1ccccc1)Cc1ccccc1	< 0	–
O=S(=O)(c1ccc(Cl)cc1)N(Cc1ccccc1)Cc1ccccc1	< 0	–
O=C(O)c1ccc(S(=O)(=O)N(Cc2ccc(Oc3ccccc3)cc2)CC2CCCCC2)cc1	79.2	–
COc1ccc(CN(Cc2ccoc2)S(=O)(=O)c2ccc(C(=O)O)cc2)cc1	14.2	–
CCCCN(Cc1ccccc1)S(=O)(=O)c1ccc(C(=O)O)cc1	19.1	Activity [4]: 97.8%; Activity [5]: 73.4%; inhibition [6]: Active; Activity [2]: 117%; Activity [7]: 124%; Activity [3]: 62.8%; Activity [8]: 121%; viability at 24 h, 100 µM [9]: 50%; inhibition [10]: inactive; Activity (HeLa): Non-toxic
O=C(O)c1ccc(S(=O)(=O)N2CCN(c3ccccc3)CC2)cc1	58.7	–
CCCCN(c1ccccc1)S(=O)(=O)c1ccc(C(=O)O)cc1	< 0	–
O=C(O)c1ccc(S(=O)(=O)N(Cc2ccccc2)c2ccccc2)cc1	26.4	–
O=C(O)c1ccc(S(=O)(=O)N(Cc2ccc(Cl)cc2)CC2CCCCC2)cc1	48.4	–
O=S(=O)(c1ccc(F)cc1)N(Cc1ccccc1)Cc1ccccc1	< 0	–
Cc1ccc(-c2cc(C(F)(F)F)nn2-c2ccc(S(N)(=O)=O)cc2)cc1 [CELECOXIB]	–	inhibition [6]: Active; viability at 24 h, 100 µM [9]: 50%; inhibition [10]: inactive; Activity (HeLa): Non-toxic
O=C(O)c1cccc(S(=O)(=O)N(Cc2ccccc2)Cc2ccccc2)c1	35.8	–
N#Cc1ccc(S(=O)(=O)N(Cc2ccccc2)Cc2ccc(Oc3ccccc3)cc2)cc1	1	–
O=S(=O)(c1cccc(Cl)c1)N(Cc1ccccc1)Cc1ccccc1	6.2	–
COc1ccc(CN(Cc2cccc(C#N)c2)S(=O)(=O)c2ccc(C(=O)O)cc2)cc1	6	–
COc1ccc(CN(Cc2ccc(C#N)cc2)S(=O)(=O)c2ccc(C(=O)O)cc2)cc1	< 0	–
O=C(O)c1ccc(CN(Cc2ccccc2)Cc2ccccc2)cc1	17.4	–
CCN(Cc1ccccc1)S(=O)(=O)c1ccc(C(=O)O)cc1	< 0	–
O=C(O)c1ccc(S(=O)(=O)N(Cc2ccc(-c3ccccc3)cc2)CC2CCCCC2)cc1	76	Activity [2]: 117%; Activity [7]: 75.7%; inhibition [11]: 44.4%; Activity [3]: 69.7%; Activity [8]: 75.9%; pIC50 (Prostaglandin E synthase): 6.10; inhibition [12]: 51.9%
N#Cc1ccc(S(=O)(=O)N(Cc2ccccc2)Cc2ccccc2)cc1	34.1	–
O=C(O)c1ccc(S(=O)(=O)N(Cc2ccccc2)Cc2ccccc2)cc1	51.4	–
O=C(O)c1ccc(S(=O)(=O)N(CCCc2ccccc2)Cc2ccccc2)cc1	73	Activity [2]: 129%; Activity [3]: 68%
